In ChEMBL document CHEMBL4371058, “Design, synthesis and characterization of novel N-heterocyclic-1-benzyl-1H-benzo[d]imidazole-2-amines as selective TRPC5 inhibitors leading to the identification of the selective compound, AC1903” (Bioorg Med Chem Lett, 2019):

Experiments:
[1] = target: T1, Short transient receptor potential channel 5 (Mus musculus, UniProt Q9QX29); experiment: Inhibition of mouse TRPC5 expressed in Flp-In-T-Rex-HEK293 cells assessed as reduction in […]-induced channel current by automated patch clamp method; type: cell-based
T1 sequence (Q9QX29 whole entry): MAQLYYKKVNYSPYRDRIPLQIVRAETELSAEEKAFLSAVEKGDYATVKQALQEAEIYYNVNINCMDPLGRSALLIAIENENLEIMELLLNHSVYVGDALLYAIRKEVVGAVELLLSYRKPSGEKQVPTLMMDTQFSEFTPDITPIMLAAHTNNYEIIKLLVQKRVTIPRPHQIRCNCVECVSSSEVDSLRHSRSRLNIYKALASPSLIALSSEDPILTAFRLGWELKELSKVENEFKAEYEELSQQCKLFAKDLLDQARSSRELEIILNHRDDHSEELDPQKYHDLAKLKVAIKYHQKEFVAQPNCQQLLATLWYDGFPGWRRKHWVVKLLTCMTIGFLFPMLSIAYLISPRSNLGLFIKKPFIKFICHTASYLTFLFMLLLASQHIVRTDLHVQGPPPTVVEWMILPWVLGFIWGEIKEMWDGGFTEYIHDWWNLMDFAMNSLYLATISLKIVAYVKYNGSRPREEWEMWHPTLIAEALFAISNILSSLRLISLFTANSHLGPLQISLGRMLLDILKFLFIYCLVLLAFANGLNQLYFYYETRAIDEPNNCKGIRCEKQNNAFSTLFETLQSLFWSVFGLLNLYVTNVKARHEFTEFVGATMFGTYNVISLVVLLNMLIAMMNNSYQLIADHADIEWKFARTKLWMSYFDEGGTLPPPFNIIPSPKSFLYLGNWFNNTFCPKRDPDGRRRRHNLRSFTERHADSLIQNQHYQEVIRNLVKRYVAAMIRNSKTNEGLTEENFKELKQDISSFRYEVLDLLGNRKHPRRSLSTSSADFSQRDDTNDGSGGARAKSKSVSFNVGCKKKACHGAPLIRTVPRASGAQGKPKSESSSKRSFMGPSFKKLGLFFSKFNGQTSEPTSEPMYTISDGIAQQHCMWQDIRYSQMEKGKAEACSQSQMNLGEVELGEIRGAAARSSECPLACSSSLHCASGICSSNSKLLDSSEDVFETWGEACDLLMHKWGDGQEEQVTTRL
Procedure, shortened: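 Automated patch clamp (Syncropatch) with multiple concentrations in multiple wells. IC50 determined from these wells.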

[2] = target: T2, Short transient receptor potential channel 5 (Mus musculus) (UniProt Q9QX29); experiment: Inhibition of mouse TRPC5 expressed in Flp-In-T-Rex-HEK293 cells assessed as reduction in […]-induced channel current at 3 uM by automated patch clamp method relative to control; type: cell-based
T2 sequence (whole entry): T1 sequence (Q9QX29 whole entry)
Procedure, shortened: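 Automated patch clamp (Syncropatch), one concentration in one well, >10 cells. At least one session across two assay plates. DMSO vehicle and a reference inhibitor run as controls on every plate. Result expressed as % inhibition.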

[3] = AUC in rat at 25 mg/kg, ip; type: ADME, organism-based; conditions: in vivo
Procedure, shortened: (§1)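 Single intraperitoneal dose of 25 mg/kg in 5% DMSO, 10% Tween80, 85% PBS.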

[4] = Tmax in rat at 25 mg/kg, ip; type: ADME, organism-based; conditions: in vivo; procedure, shortened: as §1
[5] = Cmax in rat at 25 mg/kg, ip; type: ADME, organism-based; set-up: dose 25 mg/kg, route intraperitoneal; conditions: in vivo; procedure, shortened: as §1

Row | SMILES | inhibition [2] [%] | other results
1 | CCCn1c(NCc2ccco2)nc2ccccc21 | 81.2 | IC50 [1]: 15.5 µM
2 | Fc1ccc(Cn2c(NCc3ccco3)nc3ccccc32)c(Cl)c1 | 23.6 | 
3 | CN(Cc1ccco1)c1nc2ccccc2n1Cc1ccccc1 | 41.7 | 
4 | COc1ccc(Cn2c(NCc3ccco3)nc3ccccc32)cc1F | 88.4 | IC50 [1]: 11.6 µM
5 | Fc1ccc(Cn2c(NCc3ccco3)nc3ccccc32)cc1 |  | IC50 [1]: 1.82 µM
6 | c1ccc(Cn2c(Nc3ccccc3)nc3ccccc32)cc1 | 18.9 | 
7 | c1ccc(Cn2c(NCc3ccco3)nc3cccnc32)cc1 | 31.2 | 
8 | c1coc(CNc2nc3ccccc3n2CCN2CCOCC2)c1 | 34.4 | 
9 | CC(Nc1nc2ccccc2n1Cc1ccccc1)c1nccs1 (configuration not stated) | 45 | 
10 | Brc1ccc(OCCn2c(NCc3ccco3)nc3ccccc32)cc1 | 91.1 | 
11 | c1coc(CNc2nc3ccccc3n2CC2CCC2)c1 | 117 | 
12 | Fc1ccc(Cn2c(NCc3ccco3)nc3cccnc32)cc1 | 21.7 | 
13 | c1coc(CNc2nc3ccccc3n2CC2CCCCC2)c1 | 61.6 | 
14 | Fc1cc(Cl)ccc1Cn1c(NCc2ccco2)nc2ccccc21 | 128 | IC50 [1]: 18.1 µM
15 | Clc1cc2nc(NCc3ccco3)n(Cc3ccccc3)c2cc1Cl | 28.2 | 
16 | c1coc(CNc2nc3ccccc3n2CC2CCCO2)c1 (configuration not stated) | 65.2 | 
17 | N#Cc1ccc(Cn2c(NCc3ccco3)nc3ccccc32)cc1 | 50.5 | 
18 | Fc1ccc(Cn2c(NCc3ccco3)nc3ccccc32)c(F)c1 | 87 | IC50 [1]: 8.42 µM
19 | c1ccc(Cn2c(Nc3cccnc3)nc3ccccc32)cc1 | 19.9 | 

Now from value to compound, other results behind:

Row | inhibition [2] [%] | SMILES | other results
20 | 70.9 | Clc1ccc(Cn2c(NCc3ccco3)nc3ccccc32)cc1 | 
21 | 18 | c1ccc(Cn2c(NCc3cc4ccccc4o3)nc3ccccc32)cc1 | 
22 | -1.8 | c1ccc(Cn2c(NCc3ccccn3)nc3ccccc32)cc1 | 
23 | 38.5 | O=C(Nc1nc2ccccc2n1Cc1ccccc1)c1ccco1 | 
24 | 19 | Cc1nc2ccccc2n1Cc1ccccc1 | 
25 | 123 | Cc1cc2nc(NCc3ccco3)n(Cc3ccccc3)c2cc1C | IC50 [1]: 12.3 µM
26 | 47 | c1ccc(Cn2c(NCc3ccon3)nc3ccccc32)cc1 | 
27 | 70.2 | Clc1cccc(Cn2c(NCc3ccco3)nc3ccccc32)c1 | 
28 | 32.8 | c1ccc(CNc2nc3ccccc3n2Cc2ccccc2)cc1 | 
29 | 150 | c1ccc(Cn2c(NCc3cccs3)nc3ccccc32)cc1 | IC50 [1]: 6.26 µM
30 | 2.6 | Clc1ccccc1Cn1c(NCc2ccco2)nc2ccccc21 | 
31 | 30 | Cc1nnc(CNc2nc3ccccc3n2Cc2ccccc2)s1 | 
32 | 61.9 | Fc1cccc(Cn2c(NCc3ccco3)nc3ccccc32)c1 | 
33 | 100 | c1ccc(Cn2c(NCc3ccco3)nc3ccccc32)cc1 | AUC [3]: 1130 ng·h/mL; IC50 [1]: 4.06 µM; Tmax [4]: 6.6 min; Cmax [5]: 687 ng/mL
34 | 91.4 | CC(Nc1nc2ccccc2n1Cc1ccccc1)c1ccco1 (configuration not stated) | IC50 [1]: 4.44 µM
35 | 12 | c1ccc(Cn2c(NCc3cccnc3)nc3ccccc32)cc1 | 
36 | 54.4 | Fc1ccccc1Cn1c(NCc2ccco2)nc2ccccc21 | 
37 | 19.8 | Cc1nc(CNc2nc3ccccc3n2Cc2ccccc2)no1 | 
38 | 82.3 | Cc1ccoc1CNc1nc2ccccc2n1Cc1ccccc1 | IC50 [1]: 6.93 µM
39 | 19.1 | c1ccc(Cn2c(NCc3ncco3)nc3ccccc32)cc1 | 
40 | 33.3 | c1ccc(Cn2c(NCc3cnco3)nc3ccccc32)cc1 | 
41 | 42.5 | c1ccc(Cn2c(NCc3nccs3)nc3ccccc32)cc1 | 
42 | 35.7 | Cc1ncc(CNc2nc3ccccc3n2Cc2ccccc2)s1 | 
43 | 94.6 | Cc1cccc(Cn2c(NCc3ccco3)nc3ccccc32)c1 | IC50 [1]: 4.8 µM
44 | 17.4 | c1ccc(Cn2c(NCc3ccncc3)nc3ccccc32)cc1 | 
